From ChEMBL document CHEMBL4312027, “Synthesis, characterization, and biological activity of a triphenylphosphonium-containing imidazolium salt against select bladder cancer cell lines” (Eur J Med Chem, 2020)
Active and inactive are the calls of the source. The rule behind the calls is not given here.

What was measured:
[1] = system: UMUC3; test: Growth inhibition of human UM-UC-3 cells measured after 1 hr by Celltiter-Glo luminescent cell viability assay; assay type: functional; conditions: UMUC3, 1 h
Procedure, shortened: (§1)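 Cells seeded 10000/well, 24 h, then exposed in ATCC-recommended medium to 62.5–2000 μM (two-fold steps) or vehicle for the set time (5–60 min), then normal medium. After 24 h, plates equilibrated 30 min at room temperature, CellTiter-Glo added, 2 min at room temperature, luminescence read. Survival relative to vehicle control; quadruplicate.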

[2] = system: RT-112; test: Induction of apoptosis in human RT112 cells assessed as increase in PARP cleavage at 500 uM incubated for 1 hr measured at 24 hrs after treatment by Western blot analysis; assay type: functional, cell-based
Procedure, shortened: (§2)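 RT112 seeded 300,000/well; after 24 h, 250 or 500 μM or vehicle. Cells plus floating debris harvested immediately or 24 h after treatment, lysed in RIPA with protease inhibitors. About 30 μg protein heated 10 min at 95 °C with DTT, run on SDS-PAGE. Immunoblotted for PARP and caspase 9, Ran as loading control, ECL detection.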

[3] = system: RT-112; test: Induction of mitochondrial membrane depolarization in human RT112 cells at 200 uM measured after 1 hr by JC-1 staining based confocal microscopy; assay type: functional, cell-based
Procedure, shortened: (§3)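 RT112 cells, 200000 per glass-bottom dish, plated overnight. Exposed to 200 μM for 45 min, then JC-1 added (final 10 μg/mL) for 15 min. Confocal live imaging, excitation 485 nm, emission 530 and 590 nm, every 15 min for 6 h. Red punctate staining taken as polarized mitochondria, green as depolarized. CCCP as positive control.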

[4] = system: NCI-H226; test: Growth inhibition of human NCI-H226 cells assessed as growth percent at 10 uM incubated for 48 hrs by sulforhodamine B assay relative to control; assay type: functional; conditions: NCI-H226, 48 h, read-out: Activity
[5] = system: RT-112; test: Induction of apoptosis in human RT112 cells assessed as increase in caspase 9 cleavage at 250 uM incubated for 1 hr and measured immediately after treatment by Western blot analysis; assay type: functional, cell-based; procedure, shortened: as §2
[6] = system: Mus musculus; test: (§4) Antitumor activity against anesthetized BBN-induced bladder tumor mouse model assessed as increase in cleaved caspase 3 level in hyperplasia region at 1500 uM administered via intravesical instillation treated for 1 hr administered as 2 doses at 24 hrs interval and measured at 24 hrs after final treatment by hematoxylin and eosin staining based immunohistochemical analysis; assay type: functional, organism-based
[7] = system: UACC-257; test: Growth inhibition of human UACC257 cells assessed as growth percent at 10 uM incubated for 48 hrs by sulforhodamine B assay relative to control; assay type: functional; conditions: UACC-257, 48 h, read-out: Activity
[8] = system: 5637; test: Growth inhibition of human 5637 cells measured after 1 hr by Celltiter-Glo luminescent cell viability assay; assay type: functional; conditions: Homo sapiens, 5637, 1 h
Procedure, shortened: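 Seeded at 10000 cells/well and grown 24 h, then exposed to 62.5–2000 μM (two-fold steps) or vehicle in growth medium for 1 h. Medium was replaced with normal medium for 24 h before CellTiter-Glo luminescence was read. Survival was expressed relative to vehicle, with quadruplicate wells, and GI50 was calculated.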

[9] = system: NCI-H322M; test: Growth inhibition of human NCI-H322M cells assessed as growth percent at 10 uM incubated for 48 hrs by sulforhodamine B assay relative to control; assay type: functional; conditions: read-out: Activity
[10] = system: Mus musculus; test: as §4, with “dysplasia” for “hyperplasia”; assay type: functional, organism-based
[11] = system: SK-MEL-2; test: Growth inhibition of human SK-MEL-2 cells assessed as growth percent at 10 uM incubated for 48 hrs by sulforhodamine B assay relative to control; assay type: functional; conditions: SK-MEL-2, 48 h, read-out: Activity
[12] = system: IGROV-1; test: Growth inhibition of human IGROV1 cells assessed as growth percent at 10 uM incubated for 48 hrs by sulforhodamine B assay relative to control; assay type: functional; conditions: IGROV-1, 48 h, read-out: Activity
[13] = system: A498; test: Growth inhibition of human A498 cells assessed as growth percent at 10 uM incubated for 48 hrs by sulforhodamine B assay relative to control; assay type: functional; conditions: A498, 48 h, read-out: Activity
[14] = system: SF-268; test: Growth inhibition of human SF268 cells assessed as growth percent at 10 uM incubated for 48 hrs by sulforhodamine B assay relative to control; assay type: functional; conditions: SF-268, 48 h, read-out: Activity
[15] = system: MDA-MB-468; test: Growth inhibition of human MDA-MB-468 cells assessed as growth percent at 10 uM incubated for 48 hrs by sulforhodamine B assay relative to control; assay type: functional; conditions: MDA-MB-468, 48 h, read-out: Activity
[16] = system: RT-112; test: Growth inhibition of human RT112 cells at 250 uM measured after 5 to 60 mins by Celltiter-Glo luminescent cell viability assay; assay type: functional, cell-based
[17] = system: RT-112; test: Anticlonogenic activity against human RT112 cells assessed as no colony formation at 250 to 500 uM incubated for 1 hr measured after culturing in normal medium for 10 days by crystal violet staining assay; assay type: functional, cell-based
Procedure, shortened: (§5)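 Cells seeded at 500/well, treated 24 h later with 250 or 500 μM drug or vehicle for 1 h. Cells were then grown in normal media for 10 days, stained with 0.5% crystal violet in 20% MeOH/water at 4 °C for 5 min, washed, dried and imaged. Run in triplicate.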

[18] = system: HT-29; test: Growth inhibition of human HT-29 cells assessed as growth percent at 10 uM incubated for 48 hrs by sulforhodamine B assay relative to control; assay type: functional; conditions: HT-29, 48 h, read-out: Activity
[19] = system: RT-112; test: Induction of mitochondrial membrane depolarization in human RT112 cells at 200 uM measured after 2 to 4 hrs by JC-1 staining based confocal microscopy; assay type: functional, cell-based; procedure, shortened: as §3
[20] = system: RPMI-8226; test: Growth inhibition of human RPMI8226 cells assessed as growth percent at 10 uM incubated for 48 hrs by sulforhodamine B assay relative to control; assay type: functional; conditions: RPMI-8226, 48 h, read-out: Activity
[21] = system: J82; test: Anticlonogenic activity against human J82 cells assessed as decrease in colony formation at 250 to 500 uM incubated for 1 hr measured after culturing in normal medium for 10 days by crystal violet staining assay; assay type: functional, cell-based; procedure, shortened: as §5
[22] = system: Hs-578T; test: Growth inhibition of human Hs 578T cells assessed as growth percent at 10 uM incubated for 48 hrs by sulforhodamine B assay relative to control; assay type: functional; conditions: read-out: Activity
[23] = system: ACHN; test: Growth inhibition of human ACHN cells assessed as growth percent at 10 uM incubated for 48 hrs by sulforhodamine B assay relative to control; assay type: functional; conditions: read-out: Activity
[24] = system: RT-112; test: Growth inhibition of human RT112 cells at 500 uM measured after 1 hr by Celltiter-Glo luminescent cell viability assay relative to control; assay type: functional; conditions: RT-112, 1 h, read-out: GI; procedure, shortened: as §1
[25] = Solubility of compound in water; assay type: physicochemical
[26] = system: RT-112; test: Growth inhibition of human RT112 cells at 1000 uM measured after 5 mins by Celltiter-Glo luminescent cell viability assay; assay type: functional, cell-based; procedure, shortened: as §1

[Br-].[Br-].c1ccc([P+](CCCc2n(Cc3ccc4ccccc4c3)c3ccccc3[n+]2Cc2ccc3ccccc3c2)(c2ccccc2)c2ccccc2)cc1
GI50 [1]: 80 µM | Activity [2]: Active | Activity [3]: inactive | growth at 10 µM [4]: 83.5% | Activity [5]: Active | Activity [6]: Active | growth at 10 µM [7]: 84% | GI50 [8]: 200 µM | growth at 10 µM [9]: 63.8% | Activity [10]: Active | growth at 10 µM [11]: 100% | growth at 10 µM [12]: 20.8% | growth at 10 µM [13]: 67.2% | growth at 10 µM [14]: 79% | growth at 10 µM [15]: 34.5% | growth inhibition (GI) [16]: Active | inhibition [17]: Active | growth at 10 µM [18]: 23.9% | Activity [19]: Active | growth at 10 µM [20]: 6.9% | inhibition [21]: Active | growth at 10 µM [22]: 68.6% | growth at 10 µM [23]: 81.4% | inhibition of growth at 500 µM [24]: 100% | solubility [25]: 8000 µg/mL | growth inhibition (GI) [26]: Active
